Results reported in article PMC8248431 (The Febs Journal, 2021).

How the values were obtained:
AncDyPD‐b1 R390A = assay: Steady-state kinetics of peroxidase activity, AncDyPD-b1 R390A variant; format: biochemical; conditions: cooperativity model; 25 °C; H2O2 with ABTS as electron donor
Summary of the method: (§1)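 Purified untagged (SUMO-cleaved) mutant ancestral DyP, expressed in E. coli. H2O2 varied at 25 °C in 50 mM sodium citrate at the ABTS optimal pH 3.0. ABTS was held at its maximum-activity level below substrate inhibition: 10 µM for D222A, D222E and R390K-D222E, 25 µM for R390K, and 50 µM for R390A. Reactions were started with 50–500 nM enzyme, raised to 2.0 µM if activity was low.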

AncDyPD‐b1 R390K = assay: Steady-state kinetics of peroxidase activity, AncDyPD-b1 R390K variant; format: biochemical; conditions: cooperativity model; 25 °C; H2O2 with ABTS as electron donor
Summary of the method: as §1

AncDyPD‐b1 D222E = assay: Steady-state kinetics of peroxidase activity, AncDyPD-b1 D222E variant; format: biochemical; conditions: cooperativity model; 25 °C; H2O2 with ABTS as electron donor
Summary of the method: as §1

AncDyPD‐b1 R390K‐D222E = assay: Steady-state kinetics of peroxidase activity, AncDyPD-b1 R390K-D222E variant; format: biochemical; conditions: cooperativity model; 25 °C; H2O2 with ABTS as electron donor
Summary of the method: as §1

AncDyPD‐b1 D222A = assay: Steady-state kinetics of peroxidase activity, AncDyPD-b1 D222A variant; format: biochemical; conditions: for n (cooperativity constant): cooperativity model, 25 °C, H2O2 with ABTS as electron donor
Summary of the method: as §1

AncDyPD‐b1 = assay: Sulfoxidation; format: biochemical; conditions: 17, 25, and 30 °C, 36 h, pH 3.5, 1.0 mM H2O2, 2.5 mM thioanisole
Irpex lacteus F17 DyP = conditions: cited from earlier work
FtrDyP = assay: Mn2+ oxidation by FtrDyP; format: biochemical, Funalia (Coriolopsis) trogii; conditions: Mn^2+ substrate

Row | Compound | n (cooperativity constant) (AncDyPD‐b1 R390A) | n (cooperativity constant) (AncDyPD‐b1 R390K) | n (cooperativity constant) (AncDyPD‐b1 D222E) | n (cooperativity constant) (AncDyPD‐b1 R390K‐D222E) | n (cooperativity constant) (AncDyPD‐b1 D222A) | Km (Irpex lacteus F17 DyP) [µM] | k cat (Irpex lacteus F17 DyP) [s⁻¹] | further results
1 | Nc1c(N=Nc2ccc(S(=O)(=O)CCOS(=O)(=O)[O-])cc2)c(S(=O)(=O)[O-])cc2cc(S(=O)(=O)[O-])c(N=Nc3ccc(S(=O)(=O)CCOS(=O)(=O)[O-])cc3)c(O)c12.[Na+].[Na+].[Na+].[Na+] [RB5, Reactive Black 5] | 1 | 2.1 | 2.2 | 2.3 | 2.8 |  |  | 
2 | CSc1ccccc1 [thioanisole] |  |  |  |  |  |  |  | conversion (peroxygenase activity, sulfoxidation) (AncDyPD‐b1): no conversion
3 | Nc1c(S(=O)(=O)[O-])cc(Nc2cccc(S(=O)(=O)CCOS(=O)(=O)[O-])c2)c2c1C(=O)c1ccccc1C2=O.[Na+].[Na+] [RB19, Reactive Blue 19] |  |  |  |  |  | 133 | 5345 | 
4 | CCn1c(=NN=c2sc3cc(S(=O)(=O)O)ccc3n2CC)sc2cc(S(=O)(=O)O)ccc21 [ABTS, 2,2'‐azino‐bis(3‐ethylbenzothiazoline‐6‐sulfonic acid)] |  |  |  |  |  | 62 | 8356 | fold decrease of KM versus WT (AncDyPD‐b1 D222A; ABTS oxidation, D222A vs WT): 80 fold; fold lower k cat than WT (AncDyPD‐b1 D222A; ABTS oxidation, D222A vs WT): 150 fold
5 | O=S(=O)([O-])[O-].[Mn+2] [Mn^2+, MnSO4] |  |  |  |  |  |  |  | efficiency of FtrDyP relative to AncDyPD‐b1 (FtrDyP): 500 times
6 | OO [H2O2, hydrogen peroxide] | 1 | 1.2 | 1.4 | 2.2 | 1 |  |  | 
